Data taken from ChEMBL document CHEMBL4387700, “A novel, potent, and orally bioavailable thiazole HCV NS5A inhibitor for the treatment of hepatitis C virus” (Eur J Med Chem, 2019).

Assay: Cytotoxicity against human HuH7 cells assessed as reduction in cell viability by MTS assay
Type: cell-based, Huh-7
Outline: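 Viability of Huh-7 cells was read by MTS assay.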

Structure (SMILES) | CC50 [µM]
CCC(=O)N[C@@H](C(=O)N1CCC[C@H]1c1ncc(-c2ccc(-c3ccc(-c4cnc([C@@H]5CCCN5C(=O)[C@H](NC(=O)CC)c5ccccc5)s4)cc3)cc2)s1)c1ccccc1 | > 50
CCCCCC(=O)N[C@H](C(=O)N1CCC[C@H]1c1ncc(-c2ccc(-c3ccc(-c4cnc([C@@H]5CCCN5C(=O)[C@H](NC(=O)CCCCC)c5ccccc5)s4)cc3)cc2)s1)c1ccccc1 | > 50
CCC(=O)N[C@H](C(=O)N1CCC[C@H]1c1ncc(-c2ccc(-c3ccc(-c4cnc([C@@H]5CCCN5C(=O)[C@H](NC(=O)CC)c5ccccc5)s4)cc3)cc2)s1)c1ccccc1 | > 50
O=C(Cc1ccccc1)N[C@H](C(=O)N1CCC[C@H]1c1ncc(-c2ccc(-c3ccc(-c4cnc([C@@H]5CCCN5C(=O)[C@H](NC(=O)Cc5ccccc5)c5ccccc5)s4)cc3)cc2)s1)c1ccccc1 | > 50
CCN(CC)CCC(=O)N[C@H](C(=O)N1CCC[C@H]1c1ncc(-c2ccc(-c3ccc(-c4cnc([C@@H]5CCCN5C(=O)[C@H](NC(=O)CCN(CC)CC)c5ccccc5)s4)cc3)cc2)s1)c1ccccc1 | > 50
CN1CCN(CCC(=O)N[C@H](C(=O)N2CCC[C@H]2c2ncc(-c3ccc(-c4ccc(-c5cnc([C@@H]6CCCN6C(=O)[C@H](NC(=O)CCN6CCN(C)CC6)c6ccccc6)s5)cc4)cc3)s2)c2ccccc2)CC1 | > 50
CCCC[C@H](NC(=O)OC)C(=O)N1CCC[C@H]1c1ncc(-c2ccc(-c3ccc(-c4cnc([C@@H]5CCCN5C(=O)[C@H](CCCC)NC(=O)OC)s4)cc3)cc2)s1 | > 50
CN(C)CCC(=O)N[C@@H](C(=O)N1CCC[C@H]1c1ncc(-c2ccc(-c3ccc(-c4cnc([C@@H]5CCCN5C(=O)[C@H](NC(=O)CCN(C)C)c5ccccc5)s4)cc3)cc2)s1)c1ccccc1 | > 50
CCOC(=O)N[C@H](C(=O)N1CCC[C@H]1c1ncc(-c2ccc(-c3ccc(-c4cnc([C@@H]5CCCN5C(=O)[C@@H](NC(=O)OCC)C(C)C)s4)cc3)cc2)s1)C(C)C | > 50
COC(=O)N[C@H](C(=O)N1CCC[C@H]1c1ncc(-c2ccc(-c3ccc(-c4cnc([C@@H]5CCCN5C(=O)[C@@H](NC(=O)OC)C(C)(C)C)s4)cc3)cc2)s1)C(C)(C)C | > 50
O=C(N[C@@H](C(=O)N1CCC[C@H]1c1ncc(-c2ccc(-c3ccc(-c4cnc([C@@H]5CCCN5C(=O)[C@H](NC(=O)C5CCCC5)c5ccccc5)s4)cc3)cc2)s1)c1ccccc1)C1CCCC1 | > 50
CCCCC(=O)N[C@H](C(=O)N1CCC[C@H]1c1ncc(-c2ccc(-c3ccc(-c4cnc([C@@H]5CCCN5C(=O)[C@H](NC(=O)CCCC)c5ccccc5)s4)cc3)cc2)s1)c1ccccc1 | > 50
O=C(Cc1ccccc1)N[C@@H](C(=O)N1CCC[C@H]1c1ncc(-c2ccc(-c3ccc(-c4cnc([C@@H]5CCCN5C(=O)[C@H](NC(=O)Cc5ccccc5)c5ccccc5)s4)cc3)cc2)s1)c1ccccc1 | > 50
O=C(N[C@@H](C(=O)N1CCC[C@H]1c1ncc(-c2ccc(-c3ccc(-c4cnc([C@@H]5CCCN5C(=O)[C@H](NC(=O)C5CCCCC5)c5ccccc5)s4)cc3)cc2)s1)c1ccccc1)C1CCCCC1 | > 50
CCC[C@H](NC(=O)OC)C(=O)N1CCC[C@H]1c1ncc(-c2ccc(-c3ccc(-c4cnc([C@@H]5CCCN5C(=O)[C@H](CCC)NC(=O)OC)s4)cc3)cc2)s1 | > 50
CS(=O)(=O)N[C@@H](C(=O)N1CCC[C@H]1c1ncc(-c2ccc(-c3ccc(-c4cnc([C@@H]5CCCN5C(=O)[C@H](NS(C)(=O)=O)c5ccccc5)s4)cc3)cc2)s1)c1ccccc1 | > 50
O=C(N[C@@H](C(=O)N1CCC[C@H]1c1ncc(-c2ccc(-c3ccc(-c4cnc([C@@H]5CCCN5C(=O)[C@H](NC(=O)c5ccccc5)c5ccccc5)s4)cc3)cc2)s1)c1ccccc1)c1ccccc1 | > 50
O=C(N[C@@H](C(=O)N1CCC[C@H]1c1ncc(-c2ccc(-c3ccc(-c4cnc([C@@H]5CCCN5C(=O)[C@H](NC(=O)c5ccccn5)c5ccccc5)s4)cc3)cc2)s1)c1ccccc1)c1ccccn1 | > 50
CC(C)C(=O)N[C@H](C(=O)N1CCC[C@H]1c1ncc(-c2ccc(-c3ccc(-c4cnc([C@@H]5CCCN5C(=O)[C@H](NC(=O)C(C)C)c5ccccc5)s4)cc3)cc2)s1)c1ccccc1 | > 50
O=C(CCN1CCCCC1)N[C@H](C(=O)N1CCC[C@H]1c1ncc(-c2ccc(-c3ccc(-c4cnc([C@@H]5CCCN5C(=O)[C@H](NC(=O)CCN5CCCCC5)c5ccccc5)s4)cc3)cc2)s1)c1ccccc1 | > 50
O=C(N[C@@H](C(=O)N1CCC[C@H]1c1ncc(-c2ccc(-c3ccc(-c4cnc([C@@H]5CCCN5C(=O)[C@H](NC(=O)c5cccnc5)c5ccccc5)s4)cc3)cc2)s1)c1ccccc1)c1cccnc1 | > 50
CCC[C@@H](NC(=O)C1CC1)C(=O)N1CCC[C@H]1c1ncc(-c2ccc(-c3ccc(-c4cnc([C@@H]5CCCN5C(=O)[C@@H](CCC)NC(=O)C5CC5)s4)cc3)cc2)s1 | > 50
O=C(N[C@H](C(=O)N1CCC[C@H]1c1ncc(-c2ccc(-c3ccc(-c4cnc([C@@H]5CCCN5C(=O)[C@H](NC(=O)N5CCOCC5)c5ccccc5)s4)cc3)cc2)s1)c1ccccc1)N1CCOCC1 | > 50
COC(=O)N[C@@H](C)C(=O)N1CCC[C@H]1c1ncc(-c2ccc(-c3ccc(-c4cnc([C@@H]5CCCN5C(=O)[C@H](C)NC(=O)OC)s4)cc3)cc2)s1 | > 50

Structure (SMILES) | CC50 [µM]
O=C(CCN1CCCC1)N[C@@H](C(=O)N1CCC[C@H]1c1ncc(-c2ccc(-c3ccc(-c4cnc([C@@H]5CCCN5C(=O)[C@H](NC(=O)CCN5CCCC5)c5ccccc5)s4)cc3)cc2)s1)c1ccccc1 | > 50
CC(C)(C)C(=O)N[C@@H](C(=O)N1CCC[C@H]1c1ncc(-c2ccc(-c3ccc(-c4cnc([C@@H]5CCCN5C(=O)[C@H](NC(=O)C(C)(C)C)c5ccccc5)s4)cc3)cc2)s1)c1ccccc1 | > 50
O=C(N[C@@H](C(=O)N1CCC[C@H]1c1ncc(-c2ccc(-c3ccc(-c4cnc([C@@H]5CCCN5C(=O)[C@H](NC(=O)C5CC5)C5CCCCC5)s4)cc3)cc2)s1)C1CCCCC1)C1CC1 | > 50
O=C(N[C@H](C(=O)N1CCC[C@H]1c1ncc(-c2ccc(-c3ccc(-c4cnc([C@@H]5CCCN5C(=O)[C@H](NC(=O)c5ccoc5)c5ccccc5)s4)cc3)cc2)s1)c1ccccc1)c1ccoc1 | > 50
CC(C)C(=O)N[C@@H](C(=O)N1CCC[C@H]1c1ncc(-c2ccc(-c3ccc(-c4cnc([C@@H]5CCCN5C(=O)[C@H](NC(=O)C(C)C)c5ccccc5)s4)cc3)cc2)s1)c1ccccc1 | > 50
O=C(CCN1CCCC1)N[C@H](C(=O)N1CCC[C@H]1c1ncc(-c2ccc(-c3ccc(-c4cnc([C@@H]5CCCN5C(=O)[C@H](NC(=O)CCN5CCCC5)c5ccccc5)s4)cc3)cc2)s1)c1ccccc1 | > 50
O=C(N[C@H](C(=O)N1CCC[C@H]1c1ncc(-c2ccc(-c3ccc(-c4cnc([C@@H]5CCCN5C(=O)[C@H](NC(=O)N5CCCCC5)c5ccccc5)s4)cc3)cc2)s1)c1ccccc1)N1CCCCC1 | > 50
CC[C@@H](NC(=O)C1CC1)C(=O)N1CCC[C@H]1c1ncc(-c2ccc(-c3ccc(-c4cnc([C@@H]5CCCN5C(=O)[C@@H](CC)NC(=O)C5CC5)s4)cc3)cc2)s1 | > 50
O=C(N[C@H](C(=O)N1CCC[C@H]1c1ncc(-c2ccc(-c3ccc(-c4cnc([C@@H]5CCCN5C(=O)[C@H](NC(=O)C5CC5)c5ccccc5)s4)cc3)cc2)s1)c1ccccc1)C1CC1 | > 50
CCCCCC(=O)N[C@@H](C(=O)N1CCC[C@H]1c1ncc(-c2ccc(-c3ccc(-c4cnc([C@@H]5CCCN5C(=O)[C@H](NC(=O)CCCCC)c5ccccc5)s4)cc3)cc2)s1)c1ccccc1 | > 50
CC(C)C[C@@H](NC(=O)C1CC1)C(=O)N1CCC[C@H]1c1ncc(-c2ccc(-c3ccc(-c4cnc([C@@H]5CCCN5C(=O)[C@@H](CC(C)C)NC(=O)C5CC5)s4)cc3)cc2)s1 | > 50
O=C(CCn1cccc1)N[C@H](C(=O)N1CCC[C@H]1c1ncc(-c2ccc(-c3ccc(-c4cnc([C@@H]5CCCN5C(=O)[C@H](NC(=O)CCn5cccc5)c5ccccc5)s4)cc3)cc2)s1)c1ccccc1 | > 50
CC(C)(C)C(=O)N[C@H](C(=O)N1CCC[C@H]1c1ncc(-c2ccc(-c3ccc(-c4cnc([C@@H]5CCCN5C(=O)[C@H](NC(=O)C(C)(C)C)c5ccccc5)s4)cc3)cc2)s1)c1ccccc1 | > 50
CC(C)[C@@H](NC(=O)C1CC1)C(=O)N1CCC[C@H]1c1ncc(-c2ccc(-c3ccc(-c4cnc([C@@H]5CCCN5C(=O)[C@H](NC(=O)C5CC5)C(C)C)s4)cc3)cc2)s1 | > 50
C[C@@H](NC(=O)C1CC1)C(=O)N1CCC[C@H]1c1ncc(-c2ccc(-c3ccc(-c4cnc([C@@H]5CCCN5C(=O)[C@@H](C)NC(=O)C5CC5)s4)cc3)cc2)s1 | > 50
CCCC[C@@H](NC(=O)C1CC1)C(=O)N1CCC[C@H]1c1ncc(-c2ccc(-c3ccc(-c4cnc([C@@H]5CCCN5C(=O)[C@@H](CCCC)NC(=O)C5CC5)s4)cc3)cc2)s1 | > 50
O=C(CCN1CCOCC1)N[C@@H](C(=O)N1CCC[C@H]1c1ncc(-c2ccc(-c3ccc(-c4cnc([C@@H]5CCCN5C(=O)[C@H](NC(=O)CCN5CCOCC5)c5ccccc5)s4)cc3)cc2)s1)c1ccccc1 | > 50
CCCCC(=O)N[C@@H](C(=O)N1CCC[C@H]1c1ncc(-c2ccc(-c3ccc(-c4cnc([C@@H]5CCCN5C(=O)[C@H](NC(=O)CCCC)c5ccccc5)s4)cc3)cc2)s1)c1ccccc1 | > 50
CN(C)CCC(=O)N[C@H](C(=O)N1CCC[C@H]1c1ncc(-c2ccc(-c3ccc(-c4cnc([C@@H]5CCCN5C(=O)[C@H](NC(=O)CCN(C)C)c5ccccc5)s4)cc3)cc2)s1)c1ccccc1 | > 50
O=C(N[C@@H](C(=O)N1CCC[C@H]1c1ncc(-c2ccc(-c3ccc(-c4cnc([C@@H]5CCCN5C(=O)[C@H](NC(=O)C5CCC5)c5ccccc5)s4)cc3)cc2)s1)c1ccccc1)C1CCC1 | > 50
CCCC(=O)N[C@@H](C(=O)N1CCC[C@H]1c1ncc(-c2ccc(-c3ccc(-c4cnc([C@@H]5CCCN5C(=O)[C@H](NC(=O)CCC)c5ccccc5)s4)cc3)cc2)s1)c1ccccc1 | > 50
O=C(N[C@@H](C(=O)N1CCC[C@H]1c1ncc(-c2ccc(-c3ccc(-c4cnc([C@@H]5CCCN5C(=O)[C@H](NC(=O)c5ccco5)c5ccccc5)s4)cc3)cc2)s1)c1ccccc1)c1ccco1 | > 50
O=C(N[C@H](C(=O)N1CCC[C@H]1c1ncc(-c2ccc(-c3ccc(-c4cnc([C@@H]5CCCN5C(=O)[C@H](NC(=O)c5ccco5)c5ccccc5)s4)cc3)cc2)s1)c1ccccc1)c1ccco1 | > 50
